Source: ChEMBL document CHEMBL1909525, “Synthesis and anticonvulsant activity of novel 2,6-diketopiperazine derivatives. Part 1: perhydropyrrole[1,2-a]pyrazines” (Eur J Med Chem, 2011)
The source made the active and inactive calls. The calls are words filed in the database; no cut-off is given here.

Tests used:
Mus musculus [1] = assay: Neurotoxicity in albino Carworth Farms No.1 mouse assessed as motor impairment at 30 mg/kg, ip after 0.5 hrs by rotarod test; type: toxicity, organism-based; parameters: dose 30 mg/kg, route intraperitoneal; conditions: in vivo
Method in brief: (§1)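 Rotorod neurotoxicity in mice at 6 r.p.m. Compound given i.p. (30, 100, 300 mg/kg) in 0.5% methylcellulose; tested at 30 min and 4 h. Impairment is inability to keep equilibrium on the rod for a given time; scored as impaired/tested.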

Mus musculus [2] = assay: Neurotoxicity in albino Carworth Farms No.1 mouse assessed as motor impairment at 100 mg/kg, ip after 0.5 hrs by rotarod test; type: toxicity, organism-based; parameters: dose 100 mg/kg, route intraperitoneal; conditions: in vivo; method in brief: as §1
Mus musculus [3] = assay: Neurotoxicity in albino Carworth Farms No.1 mouse assessed as motor impairment at 300 mg/kg, ip after 0.5 hrs by rotarod test; type: toxicity, organism-based; parameters: dose 300 mg/kg, route intraperitoneal; conditions: in vivo; method in brief: as §1
Mus musculus [4] = assay: Anticonvulsant activity in albino Carworth Farms No.1 mouse assessed as protection against subcutaneous metrazol-induced seizure at 30 mg/kg, ip after 0.5 hrs; type: functional, organism-based; parameters: dose 30 mg/kg
Method in brief: (§2)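 Mouse scMET test. Compound given i.p. (30, 100 or 300 mg/kg) in 0.5% methylcellulose. Pentylenetetrazole 85 mg/kg (CD97) given s.c. at 0.5 or 4 h, then mice observed for 30 min. Protection is absence of clonic spasms; scored as protected/tested.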

Mus musculus [5] = assay: Anticonvulsant activity in albino Carworth Farms No.1 mouse assessed as protection against subcutaneous metrazol-induced seizure at 30 mg/kg, ip after 4 hrs; type: functional, organism-based; parameters: dose 30 mg/kg; method in brief: as §2
Mus musculus [6] = assay: Anticonvulsant activity in albino Carworth Farms No.1 mouse assessed as protection against subcutaneous metrazol-induced seizure at 100 mg/kg, ip after 0.5 hrs; type: functional, organism-based; parameters: dose 100 mg/kg; method in brief: as §2
Mus musculus [7] = assay: Anticonvulsant activity in albino Carworth Farms No.1 mouse assessed as protection against subcutaneous metrazol-induced seizure at 100 mg/kg, ip after 4 hrs; type: functional, organism-based; parameters: dose 100 mg/kg; method in brief: as §2
Mus musculus [8] = assay: Anticonvulsant activity in albino Carworth Farms No.1 mouse assessed as protection against subcutaneous metrazol-induced seizure at 300 mg/kg, ip after 0.5 hrs; type: functional, organism-based; parameters: dose 300 mg/kg; method in brief: as §2
Mus musculus [9] = assay: Anticonvulsant activity in albino Carworth Farms No.1 mouse assessed as protection against subcutaneous metrazol-induced seizure at 300 mg/kg, ip after 4 hrs; type: functional, organism-based; parameters: dose 300 mg/kg; method in brief: as §2
Mus musculus [10] = assay: Anticonvulsant activity in ip dosed albino Carworth Farms No.1 mouse assessed as protection against maximal electroshock-induced seizure after 0.25 hrs; type: functional; conditions: albino Carworth Farms No.1, ip
Method in brief: (§3)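 Mouse quantification at the time of peak effect, compound given i.p. in 0.5% methylcellulose. Groups of at least eight mice received varied doses until at least two points fell between 100 and 0% response. ED50 (MES, scMET) and TD50 (rotorod) with 95% CI by probit analysis (Finney). PI = TD50/ED50 MES.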

Mus musculus [11] = assay: Anticonvulsant activity in ip dosed albino Carworth Farms No.1 mouse assessed as protection against subcutaneous metrazol-induced seizure after 0.25 hrs; type: functional; conditions: albino Carworth Farms No.1, 0.25 h; method in brief: as §3
[12] = Neurotoxicity in ip dosed albino Carworth Farms No.1 mouse assessed as motor impairment after 0.25 hrs by rotarod test; type: toxicity, organism-based; conditions: Carworth Farms No.1 (albino), in vivo
Method in brief: (§4)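 Mouse quantification at the time of peak effect, compound given i.p. in 0.5% methylcellulose. Groups of at least eight mice received varied doses until at least two points fell between 100 and 0% response. PI = TD50/ED50 MES.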

Mus musculus [13] = species: Mus musculus; assay: Protective index, ratio of TD50 for albino Carworth Farms No.1 mouse to ED50 for albino Carworth Farms No.1 mouse by maximal electroshock-induced seizure test; type: functional; method in brief: as §4
Mus musculus [14] = assay: Anticonvulsant activity in ip dosed albino Carworth Farms No.1 mouse assessed as time needs to show peak effect for protection against maximal electroshock-induced seizure; type: functional
Rattus norvegicus [15] = assay: Toxicity in albino Sprague-Dawley rat pilocarpine-induced status epilepticus model assessed as change in body weight in protected rat at 600 mg/kg, ip measured after 24 hrs of time from first stage 3 seizures; type: organism-based; parameters: dose 600 mg/kg, route intraperitoneal; conditions: in vivo
Method in brief: (§5)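 Pilocarpine-induced status prevention in male albino Sprague-Dawley rats (150–180 g). Compound given i.p. and followed by a pilocarpine challenge. Animals were sorted as protected or non-protected, and average body weight change (g) ± S.E.M. was recorded for each group.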

Rattus norvegicus [16] = assay: Toxicity in albino Sprague-Dawley rat pilocarpine-induced status epilepticus model assessed as change in body weight in non-protected rat at 600 mg/kg, ip measured after 24 hrs of time from first stage 3 seizures; type: organism-based; parameters: dose 600 mg/kg, route intraperitoneal; conditions: in vivo; method in brief: as §5
Mus musculus [17] = assay: Anticonvulsant activity in albino Carworth Farms No.1 mouse assessed as protection against maximal electroshock-induced seizure at 30 mg/kg, ip after 0.5 hrs; type: functional, organism-based; parameters: dose 30 mg/kg
Method in brief: (§6)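 Mouse MES test with compound given i.p. (30, 100 or 300 mg/kg) in 0.5% methylcellulose; tested at 0.5 and 4 h. Corneal stimulus of 50 mA at 60 Hz for 0.2 s, electrodes primed with 0.5% butacaine in 0.9% NaCl. Protection is abolition of hindlimb tonic extension; scored as protected/tested.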

Mus musculus [18] = assay: Anticonvulsant activity in albino Carworth Farms No.1 mouse assessed as protection against maximal electroshock-induced seizure at 30 mg/kg, ip after 4 hrs; type: functional, organism-based; parameters: dose 30 mg/kg; method in brief: as §6
Mus musculus [19] = assay: Anticonvulsant activity in albino Carworth Farms No.1 mouse assessed as protection against maximal electroshock-induced seizure at 100 mg/kg, ip after 0.5 hrs; type: functional, organism-based; parameters: dose 100 mg/kg; method in brief: as §6
Mus musculus [20] = assay: Anticonvulsant activity in albino Carworth Farms No.1 mouse assessed as protection against maximal electroshock-induced seizure at 100 mg/kg, ip after 4 hrs; type: functional, organism-based; parameters: dose 100 mg/kg; method in brief: as §6
Mus musculus [21] = assay: Anticonvulsant activity in albino Carworth Farms No.1 mouse assessed as protection against maximal electroshock-induced seizure at 300 mg/kg, ip after 0.5 hrs; type: functional, organism-based; parameters: dose 300 mg/kg; method in brief: as §6
Mus musculus [22] = assay: Anticonvulsant activity in albino Carworth Farms No.1 mouse assessed as protection against maximal electroshock-induced seizure at 300 mg/kg, ip after 4 hrs; type: functional, organism-based; parameters: dose 300 mg/kg; method in brief: as §6
Mus musculus [23] = assay: Neurotoxicity in albino Carworth Farms No.1 mouse assessed as motor impairment at 30 mg/kg, ip after 4 hrs by rotarod test; type: toxicity, organism-based; parameters: dose 30 mg/kg, route intraperitoneal; conditions: in vivo; method in brief: as §1
Mus musculus [24] = assay: Neurotoxicity in albino Carworth Farms No.1 mouse assessed as motor impairment at 300 mg/kg, ip after 4 hrs by rotarod test; type: toxicity, organism-based; parameters: dose 300 mg/kg, route intraperitoneal; conditions: in vivo; method in brief: as §1
Rattus norvegicus [25] = assay: Anticonvulsant activity in albino Sprague-Dawley rat assessed as protection against pilocarpine-induced status epilepticus at 600 mg/kg, ip measured after time from first stage 3 seizures; type: functional, organism-based; parameters: dose 600 mg/kg
Method in brief: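 Male albino Sprague-Dawley rats (150–180 g) given compound i.p., then a pilocarpine challenge dose immediately (0 min) or 30 min after treatment. Outcome scored as protection or no protection from epileptic seizures, reported as number protected/number tested.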

Mus musculus [26] = assay: Anticonvulsant activity in albino Carworth Farms No.1 mouse assessed as protection against electric-current for 3 secs-induced seizure at 100 mg/kg, ip after 2 hrs by 6Hz minimal clonic seizure test; type: functional, organism-based; parameters: dose 100 mg/kg
Method in brief: (§7)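 6 Hz psychomotor seizure test in mice. Compound given i.p. as a suspension in 0.5% methylcellulose. Corneal stimulation at 32 mA, 0.2-ms monopolar rectangular pulses at 6 Hz for 3 s, from a constant-current device. Tests run 0.25–4 h after dosing. A mouse counted as protected if it resumed normal exploratory behaviour within 10 s; scored as protected/tested.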

Mus musculus [27] = assay: Anticonvulsant activity in albino Carworth Farms No.1 mouse assessed as protection against electric-current for 3 secs-induced seizure at 100 mg/kg, ip after 0.25 hrs by 6Hz minimal clonic seizure test; type: functional, organism-based; parameters: dose 100 mg/kg; method in brief: as §7
Mus musculus [28] = assay: Anticonvulsant activity in albino Carworth Farms No.1 mouse assessed as protection against electric-current for 3 secs-induced seizure at 100 mg/kg, ip after 4 hrs by 6Hz minimal clonic seizure test; type: functional, organism-based; parameters: dose 100 mg/kg; method in brief: as §7
Mus musculus [29] = assay: Neurotoxicity in albino Carworth Farms No.1 mouse assessed as motor impairment at 100 mg/kg, ip after 0.25 hrs by rotarod test; type: toxicity, organism-based; parameters: dose 100 mg/kg, route intraperitoneal; conditions: in vivo
Method in brief: (§8)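 Rotorod neurotoxicity in mice (18–25 g) following i.p. dosing of a suspension in 0.5% methylcellulose in water, tested at intervals between 0.25 and 4 h. Impairment was scored as failure to keep equilibrium on a 6 r.p.m. rod, reported as number impaired/number tested.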

Mus musculus [30] = assay: Neurotoxicity in albino Carworth Farms No.1 mouse assessed as motor impairment at 100 mg/kg, ip after 2 hrs by rotarod test; type: toxicity, organism-based; parameters: dose 100 mg/kg, route intraperitoneal; conditions: in vivo; method in brief: as §8
Mus musculus [31] = assay: Neurotoxicity in albino Carworth Farms No.1 mouse assessed as motor impairment at 100 mg/kg, ip after 4 hrs by rotarod test; type: toxicity, organism-based; parameters: dose 100 mg/kg, route intraperitoneal; conditions: in vivo; method in brief: as §1
Mus musculus [32] = assay: Anticonvulsant activity in ip dosed albino Carworth Farms No.1 mouse assessed as protection against electric-current for 3 secs-induced seizure after 0.25 hrs by 6Hz minimal clonic seizure test; type: functional; conditions: albino Carworth Farms No.1, ip
Mus musculus [33] = assay: Anticonvulsant activity in ip dosed albino Carworth Farms No.1 mouse assessed as time needs to show peak effect for electric-current for 3 secs-induced seizure after 0.25 hrs by 6Hz minimal clonic seizure test; type: functional
[34] = Neurotoxicity in ip dosed albino Carworth Farms No.1 mouse assessed as motor impairment after 0.5 hrs by rotarod test; type: toxicity, organism-based; conditions: Carworth Farms No.1 (albino), in vivo
Method in brief: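 Rotorod test in mice (18–25 g) dosed i.p. with compound suspended in 0.5% methylcellulose in water. Tested 30 min after dosing. Impairment was scored as inability to keep equilibrium on a 6 r.p.m. rod. TD50 came from groups of ≥8 mice at the time of peak effect, with 95% confidence intervals by probit analysis (Finney method).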

Mus musculus [35] = assay: Neurotoxicity in albino Carworth Farms No.1 mouse assessed as motor impairment at 100 mg/kg, ip after 1 hr by rotarod test; type: toxicity, organism-based; parameters: dose 100 mg/kg, route intraperitoneal; conditions: in vivo; method in brief: as §8

Cl.O=C1[C@H](c2ccccc2)N2CCC[C@H]2C(=O)N1CCc1ccccc1
Activity (Mus musculus [1]): Non-toxic
Activity (Mus musculus [2]): Non-toxic
Activity (Mus musculus [3]): Non-toxic
Activity (Mus musculus [4]): inactive
Activity (Mus musculus [5]): inactive
Activity (Mus musculus [6]): inactive
Activity (Mus musculus [7]): inactive
Activity (Mus musculus [8]): inactive
Activity (Mus musculus [9]): inactive
ED50 (Mus musculus [10]): 80.6 mg/kg
ED50 (Mus musculus [11]): > 200 mg/kg
TD50 at 0.25 h [12]: 178 mg/kg
Ratio TD50/ED50 (Mus musculus [13]): 2.2
Time (Mus musculus [14]): 0.25 h
Activity (Rattus norvegicus [15]): -10 g
Activity (Rattus norvegicus [16]): -18.8 g
Activity (Mus musculus [17]): inactive
Activity (Mus musculus [18]): inactive
Activity (Mus musculus [19]): Active
Activity (Mus musculus [20]): inactive
Activity (Mus musculus [21]): Active
Activity (Mus musculus [22]): Active
Activity (Mus musculus [23]): Non-toxic
Activity (Mus musculus [24]): Non-toxic
Activity (Rattus norvegicus [25]): inactive

CCOC(=O)CN1C(=O)[C@H](c2ccccc2)N2CCC[C@H]2C1=O
Activity (Mus musculus [26]): inactive
Activity (Mus musculus [1]): Non-toxic
Activity (Mus musculus [2]): Non-toxic
Activity (Mus musculus [3]): Toxic
Activity (Mus musculus [27]): Active
Activity (Mus musculus [4]): inactive
Activity (Mus musculus [5]): inactive
Activity (Mus musculus [6]): inactive
Activity (Mus musculus [7]): inactive
Activity (Mus musculus [8]): inactive
Activity (Mus musculus [9]): inactive
Activity (Mus musculus [28]): inactive
Activity (Mus musculus [29]): Non-toxic
Activity (Mus musculus [30]): Non-toxic
Activity (Mus musculus [31]): Non-toxic
ED50 (Mus musculus [32]): 55.6 mg/kg
Time (Mus musculus [33]): 0.25 h
TD50 at 0.5 h [34]: 178 mg/kg
Activity (Mus musculus [35]): Non-toxic
Activity (Mus musculus [17]): inactive
Activity (Mus musculus [18]): inactive
Activity (Mus musculus [19]): Active
Activity (Mus musculus [20]): inactive
Activity (Mus musculus [21]): Active
Activity (Mus musculus [22]): Active
Activity (Mus musculus [23]): Non-toxic
Activity (Mus musculus [24]): Non-toxic
